Assay results: ChEMBL document CHEMBL1649165, “Activity profile in vitro of micafungin against Spanish clinical isolates of common and emerging species of yeasts and molds” (2009)
Values after ≈ are worked out from the molar mass of the structure shown.

How the values were obtained:
Type in all cases: functional
Candida albicans = assay: Antimicrobial activity against Candida albicans by broth microdilution method
How it was run: (§1)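 Clinical isolates from human patients, tested by broth microdilution using the AFST-EUCAST reference procedure for fermentative yeasts. The MIC was read per that reference method.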

Candida tropicalis = assay: Antimicrobial activity against Candida tropicalis by broth microdilution method; how it was run: as §1
Nakaseomyces glabratus = assay: Antimicrobial activity against Candida glabrata by broth microdilution method; how it was run: as §1
Kluyveromyces marxianus = assay: Antimicrobial activity against Candida kefyr by broth microdilution method; how it was run: as §1
Wickerhamomyces anomalus = assay: Antimicrobial activity against Candida pelliculosa by broth microdilution method; conditions: Hansenula anomala; how it was run: as §1
Pichia norvegensis = assay: Antimicrobial activity against Candida norvegensis by broth microdilution method; how it was run: as §1
[Candida] intermedia = Antimicrobial activity against Candida intermedia by broth microdilution method; conditions: Sungouiella intermedia; how it was run: as §1
Candida metapsilosis = assay: Antimicrobial activity against Candida metapsilosis by broth microdilution method; conditions: Lodderomyces metapsilosis; how it was run: as §1
[Candida] zeylanoides = Antimicrobial activity against Candida zeylanoides by broth microdilution method; conditions: Dujonia zeylanoides; how it was run: as §1
Saccharomyces cerevisiae = assay: Antimicrobial activity against Saccharomyces cerevisiae by broth microdilution method
Yarrowia lipolytica = assay: Antimicrobial activity against Yarrowia lipolytica by broth microdilution method
Rhodotorula mucilaginosa = assay: Antimicrobial activity against Rhodotorula mucilaginosa by broth microdilution method
How it was run: (§2)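 Nonfermentative yeast clinical isolates (Rhodotorula, Trichosporon) tested by broth microdilution. The EUCAST yeast recommendations were followed strictly, with one minor modification to improve growth. MIC was read as the endpoint.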

Trichosporon dermatis = assay: Antimicrobial activity against Trichosporon dermatis by broth microdilution method; conditions: Cutaneotrichosporon dermatis; how it was run: as §2
Rhodotorula glutinis = assay: Antimicrobial activity against Rhodotorula glutinis by broth microdilution method; how it was run: as §2
Trichosporon domesticum = assay: Antimicrobial activity against Trichosporon mycotoxinivorans by broth microdilution method; conditions: Apiotrichum domesticum
How it was run: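 Spanish human clinical isolates were tested as nonfermentative yeasts by broth microdilution. The method strictly followed the EUCAST recommendations, with a minor modification to improve growth, and the read-out was the MIC.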

Trichosporon = assay: Antimicrobial activity against Trichosporon spp. by broth microdilution method; how it was run: as §2
Aspergillus terreus = assay: Antimicrobial activity against Aspergillus terreus by broth microdilution method
How it was run: (§3)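 Clinical mould isolates, tested by broth microdilution using the AFST-EUCAST reference method for filamentous fungi. For echinocandins, the endpoint was the minimum effective concentration: the lowest drug concentration giving aberrant hyphal growth, read with an inverted microscope.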

Aspergillus flavus = assay: Antimicrobial activity against Aspergillus flavus by broth microdilution method; how it was run: as §3
Aspergillus niger = assay: Antimicrobial activity against Aspergillus niger by broth microdilution method; how it was run: as §3
Aspergillus nidulans = assay: Antimicrobial activity against Aspergillus nidulans by broth microdilution method; how it was run: as §3
Aspergillus sydowii = assay: Antimicrobial activity against Aspergillus sydowii by broth microdilution method; how it was run: as §3
Aspergillus versicolor = assay: Antimicrobial activity against Aspergillus versicolor by broth microdilution method; how it was run: as §3
Aspergillus ochraceus = assay: Antimicrobial activity against Aspergillus ochraceus by broth microdilution method; how it was run: as §3
Fennellia nivea = assay: Antimicrobial activity against Aspergillus niveus by broth microdilution method; how it was run: as §3
Aspergillus glaucus = assay: Antimicrobial activity against Aspergillus glaucus by broth microdilution method; how it was run: as §3
Penicillium = assay: Antimicrobial activity against Penicillium spp. by broth microdilution method
How it was run: (§4)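 Filamentous fungus clinical isolates tested by the AFST-EUCAST reference broth microdilution method for moulds. For echinocandins, the endpoint was the minimum effective concentration: the lowest drug concentration giving aberrant hyphal growth, read with an inverted microscope.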

Fusarium proliferatum = assay: Antimicrobial activity against Fusarium proliferatum by broth microdilution method; how it was run: as §3
Fusarium oxysporum = assay: Antimicrobial activity against Fusarium oxysporum by broth microdilution method; how it was run: as §3
Fusarium verticillioides = assay: Antimicrobial activity against Fusarium verticillioides by broth microdilution method; how it was run: as §4
Paecilomyces lilacinus = assay: Antimicrobial activity against Paecilomyces lilacinus by broth microdilution method; conditions: Purpureocillium lilacinum; how it was run: as §4
[1] = test system: Scopulariopsis brevicaulis; assay: Antimicrobial activity against Scopulariopsis brevicaulis by broth microdilution method; how it was run: as §4
Trichoderma = assay: Antimicrobial activity against Trichoderma spp. by broth microdilution method; how it was run: as §4
Phialemonium curvatum = assay: Antimicrobial activity against Phialemonium curvatum by broth microdilution method; conditions: Thyridium curvatum; how it was run: as §4
Scedosporium apiospermum = assay: Antimicrobial activity against Scedosporium apiospermum by broth microdilution method; how it was run: as §4
Alternaria alternata = assay: Antimicrobial activity against Alternaria alternata by broth microdilution method; how it was run: as §3
Lewia infectoria = assay: Antimicrobial activity against Alternaria infectoria by broth microdilution method; how it was run: as §3
Exophiala dermatitidis = assay: Antimicrobial activity against Exophiala dermatitidis by broth microdilution method
Aureobasidium pullulans = assay: Antimicrobial activity against Aureobasidium pullulans by broth microdilution method
Hortaea werneckii = assay: Antimicrobial activity against Hortaea werneckii by broth microdilution method
Lecythophora hoffmannii = assay: Antimicrobial activity against Lecythophora hoffmannii by broth microdilution method; conditions: Coniochaeta hoffmannii; how it was run: as §4
Mucor = assay: Antimicrobial activity against Mucor spp.by broth microdilution method; how it was run: as §4
[2] = Antimicrobial activity against Rhizopus microsporus by broth microdilution method; how it was run: as §4
Rhizomucor = assay: Antimicrobial activity against Rhizomucor spp.by broth microdilution method; how it was run: as §4
Saksenaea vasiformis = assay: Antimicrobial activity against Saksenaea vasiformis by broth microdilution method; how it was run: as §4
Beauveria bassiana = assay: Antimicrobial activity against Beauveria bassiana by broth microdilution method; how it was run: as §3

CCC(C)n1ncn(-c2ccc(N3CCN(c4ccc(OCC5COC(Cn6cncn6)(c6ccc(Cl)cc6Cl)O5)cc4)CC3)cc2)c1=O (stereo not given) [ITRACONAZOLE]
MIC50 (Candida albicans): 0.02 µg/mL (≈ 0.0283 µM) | MIC90 (Candida albicans): 0.03 µg/mL (≈ 0.0425 µM) | MIC50 (Candida tropicalis): 0.02 µg/mL (≈ 0.0283 µM) | MIC90 (Candida tropicalis): 0.06 µg/mL (≈ 0.085 µM) | MIC50 (Nakaseomyces glabratus): 0.25 µg/mL (≈ 0.354 µM) | MIC90 (Nakaseomyces glabratus): 1 µg/mL (≈ 1.42 µM) | MIC50 (Kluyveromyces marxianus): 0.02 µg/mL (≈ 0.0283 µM) | MIC90 (Kluyveromyces marxianus): 0.06 µg/mL (≈ 0.085 µM) | MIC50 (Wickerhamomyces anomalus): 0.12 µg/mL (≈ 0.17 µM) | MIC90 (Wickerhamomyces anomalus): > 8 µg/mL | MIC50 (Pichia norvegensis): 0.12 µg/mL (≈ 0.17 µM) | MIC90 (Pichia norvegensis): > 8 µg/mL | MIC50 ([Candida] intermedia): 0.12 µg/mL (≈ 0.17 µM) | MIC90 ([Candida] intermedia): > 8 µg/mL | MIC50 (Candida metapsilosis): 0.12 µg/mL (≈ 0.17 µM) | MIC90 (Candida metapsilosis): > 8 µg/mL | MIC50 ([Candida] zeylanoides): 0.12 µg/mL (≈ 0.17 µM) | MIC90 ([Candida] zeylanoides): > 8 µg/mL | MIC50 (Saccharomyces cerevisiae): 0.5 µg/mL (≈ 0.709 µM) | MIC90 (Saccharomyces cerevisiae): 2 µg/mL (≈ 2.83 µM) | MIC50 (Yarrowia lipolytica): 0.5 µg/mL (≈ 0.709 µM) | MIC90 (Yarrowia lipolytica): > 8 µg/mL | MIC50 (Rhodotorula mucilaginosa): 8 µg/mL (≈ 11.3 µM) | MIC90 (Rhodotorula mucilaginosa): > 8 µg/mL | MIC50 (Trichosporon dermatis): 0.5 µg/mL (≈ 0.709 µM) | MIC90 (Trichosporon dermatis): > 8 µg/mL | MIC50 (Rhodotorula glutinis): 0.5 µg/mL (≈ 0.709 µM) | MIC90 (Rhodotorula glutinis): > 8 µg/mL | MIC50 (Trichosporon domesticum): 0.5 µg/mL (≈ 0.709 µM) | MIC90 (Trichosporon domesticum): > 8 µg/mL | MIC50 (Trichosporon): 0.5 µg/mL (≈ 0.709 µM) | MIC90 (Trichosporon): > 8 µg/mL | MIC50 (Aspergillus terreus): 0.25 µg/mL (≈ 0.354 µM) | MIC90 (Aspergillus terreus): 0.5 µg/mL (≈ 0.709 µM) | MIC50 (Aspergillus flavus): 0.25 µg/mL (≈ 0.354 µM) | MIC90 (Aspergillus flavus): 0.5 µg/mL (≈ 0.709 µM) | MIC50 (Aspergillus niger): 1 µg/mL (≈ 1.42 µM) | MIC90 (Aspergillus niger): > 8 µg/mL | MIC50 (Aspergillus nidulans): 0.25 µg/mL (≈ 0.354 µM) | MIC90 (Aspergillus nidulans): 0.5 µg/mL (≈ 0.709 µM) | MIC50 (Aspergillus sydowii): 0.5 µg/mL (≈ 0.709 µM) | MIC90 (Aspergillus sydowii): > 8 µg/mL | MIC50 (Aspergillus versicolor): 0.5 µg/mL (≈ 0.709 µM) | MIC90 (Aspergillus versicolor): 1 µg/mL (≈ 1.42 µM) | MIC50 (Aspergillus ochraceus): 0.5 µg/mL (≈ 0.709 µM) | MIC90 (Aspergillus ochraceus): > 8 µg/mL | MIC50 (Fennellia nivea): 0.5 µg/mL (≈ 0.709 µM) | MIC90 (Fennellia nivea): > 8 µg/mL | MIC50 (Aspergillus glaucus): 0.5 µg/mL (≈ 0.709 µM) | MIC90 (Aspergillus glaucus): > 8 µg/mL | MIC50 (Penicillium): 0.5 µg/mL (≈ 0.709 µM) | MIC90 (Penicillium): > 8 µg/mL | MIC50 (Fusarium proliferatum): > 8 µg/mL | MIC90 (Fusarium proliferatum): > 8 µg/mL | MIC50 (Fusarium oxysporum): > 8 µg/mL | MIC90 (Fusarium oxysporum): > 8 µg/mL | MIC50 (Fusarium verticillioides): > 8 µg/mL | MIC90 (Fusarium verticillioides): > 8 µg/mL | MIC50 (Paecilomyces lilacinus): > 8 µg/mL | MIC90 (Paecilomyces lilacinus): > 8 µg/mL | MIC50 [1]: > 8 µg/mL | MIC90 [1]: > 8 µg/mL | MIC50 (Trichoderma): > 8 µg/mL | MIC90 (Trichoderma): > 8 µg/mL | MIC50 (Phialemonium curvatum): > 8 µg/mL | MIC90 (Phialemonium curvatum): > 8 µg/mL | MIC50 (Scedosporium apiospermum): 1 µg/mL (≈ 1.42 µM) | MIC90 (Scedosporium apiospermum): > 8 µg/mL | MIC50 (Alternaria alternata): 0.5 µg/mL (≈ 0.709 µM) | MIC90 (Alternaria alternata): > 8 µg/mL | MIC50 (Lewia infectoria): 2 µg/mL (≈ 2.83 µM) | MIC90 (Lewia infectoria): > 8 µg/mL | MIC50 (Exophiala dermatitidis): 0.12 µg/mL (≈ 0.17 µM) | MIC90 (Exophiala dermatitidis): > 8 µg/mL | MIC50 (Aureobasidium pullulans): 0.12 µg/mL (≈ 0.17 µM) | MIC90 (Aureobasidium pullulans): > 8 µg/mL | MIC50 (Hortaea werneckii): 0.12 µg/mL (≈ 0.17 µM) | MIC90 (Hortaea werneckii): > 8 µg/mL | MIC50 (Lecythophora hoffmannii): 0.12 µg/mL (≈ 0.17 µM) | MIC90 (Lecythophora hoffmannii): > 8 µg/mL | MIC50 (Mucor): > 8 µg/mL | MIC90 (Mucor): > 8 µg/mL | MIC50 [2]: > 8 µg/mL | MIC90 [2]: > 8 µg/mL | MIC50 (Rhizomucor): > 8 µg/mL | MIC90 (Rhizomucor): > 8 µg/mL | MIC50 (Saksenaea vasiformis): > 8 µg/mL | MIC90 (Saksenaea vasiformis): > 8 µg/mL | MIC50 (Beauveria bassiana): > 8 µg/mL | MIC90 (Beauveria bassiana): > 8 µg/mL
